Results on 45 compounds are retold here after ChEMBL document CHEMBL3399922, “3-Oxoisoxazole-2(3H)-carboxamides and isoxazol-3-yl carbamates: Resistance-breaking acetylcholinesterase inhibitors targeting the malaria mosquito, Anopheles gambiae” (Bioorg Med Chem, 2015).

The term LC50 denotes the concentration lethal to half of the exposed cells or organisms. What is called mortality is the percentage killed.

Structures are written as SMILES. Values after ≈ are worked out from the molar mass of the structure shown.

Assay [1] concerns Anopheles gambiae. Description: Tarsal contact toxicity in Anopheles gambiae Akron (MRA-913) assessed as mortality measured at 24 hrs by filter paper assay. It counts as functional. Summed up:
(§1)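 Non-blood-fed adult females, 3–5 days old, followed a modified 2006 WHO tube assay. Filter papers (15 × 12 cm) were treated with ethanolic carbamate and dried overnight. Mosquitoes were exposed 1 h, then given 10% sugar water, at 24 ± 1 °C and 75% RH; mortality was read at 24 h. G3 used 20-25/batch in triplicate and Akron 10-15 in duplicate. LC50 was from probit analysis of typically 5-8 concentrations.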

The test system of assay [2] is Anopheles gambiae. The assay can be described thus: Tarsal contact toxicity in Anopheles gambiae G3 (MRA-112) assessed as mortality measured at 24 hrs by filter paper assay. It counts as functional. The gist of the method:
as §1

The subject of assay [3] is Anopheles gambiae. The assay can be described thus: Tarsal contact toxicity in Anopheles gambiae G3 (MRA-112) assessed as mortality measured at 1000 ug/mL at 24 hrs by filter paper assay. The assay is classed as functional. The gist of the method:
as §1

Assay [4] has as its system Anopheles gambiae. Description: Tarsal contact toxicity in Anopheles gambiae Akron (MRA-913) assessed as mortality measured at 1000 ug/mL at 24 hrs by filter paper assay. It counts as functional. Summed up:
as §1

Assay [5] can be described thus: Inhibition of recombinant wild-type Anopheles gambiae AChE compound incubated for up to 6 min at approximately 1 min interval. Further details: unit not given here. Summed up: (§2)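 Recombinant AgAChE enzymes were incubated with typically five inhibitor concentrations plus an inhibitor-free control. Residual activity v/v0 was read by Ellman assay against a time-matched control, at 23 ± 1°C, pH 7.7, 0.1% (v/v) DMSO. kobs is the slope of ln(v/v0) vs time, from at least two experiments. ki is the slope of kobs vs [I] in the linear, non-saturating range. Duplicate wells.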

A short description of assay [6]: Inhibition of recombinant Anopheles gambiae AChE G119S mutant compound incubated for up to 60 mins at approximately 10 mins interval. Further details: unit not given here. Summed up:
as §2

Assay [7] addresses Acetylcholinesterase (Homo sapiens, UniProt P22303). The assay can be described thus: Inhibition of recombinant human AChE. Further details: unit not given here.
The test system of assay [8] is Anopheles gambiae. Description: Tarsal contact toxicity in Anopheles gambiae Akron (MRA-913) assessed as mortality measured at 200 ug/mL at 24 hrs by filter paper assay. It counts as functional. Summed up:
as §1

Sequence of Acetylcholinesterase (P22303 whole entry): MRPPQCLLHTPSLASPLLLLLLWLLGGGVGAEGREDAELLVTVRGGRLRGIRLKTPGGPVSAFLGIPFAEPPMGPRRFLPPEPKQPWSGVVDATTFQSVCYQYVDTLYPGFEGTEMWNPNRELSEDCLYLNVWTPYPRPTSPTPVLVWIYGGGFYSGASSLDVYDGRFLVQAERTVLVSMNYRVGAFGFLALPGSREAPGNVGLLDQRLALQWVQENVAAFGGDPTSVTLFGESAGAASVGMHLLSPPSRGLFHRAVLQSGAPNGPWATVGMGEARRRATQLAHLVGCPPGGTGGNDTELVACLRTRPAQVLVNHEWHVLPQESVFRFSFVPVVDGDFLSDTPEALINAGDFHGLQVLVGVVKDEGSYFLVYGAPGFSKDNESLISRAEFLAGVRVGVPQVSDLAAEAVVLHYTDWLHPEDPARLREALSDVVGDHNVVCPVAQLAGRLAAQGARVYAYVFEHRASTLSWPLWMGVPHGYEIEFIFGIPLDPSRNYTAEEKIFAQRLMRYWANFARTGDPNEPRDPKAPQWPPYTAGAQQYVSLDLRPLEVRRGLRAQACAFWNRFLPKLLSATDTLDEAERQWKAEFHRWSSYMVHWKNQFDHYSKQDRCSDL

As for `CNC(=O)Oc1cccc(C(C)(C)C)c1`, the median lethal concentration (LC50) in assay [1] is over 5000 µg/mL; in assay [2], 37 µg/mL (≈ 179 µM).

On to `Cc1cc(OC(=O)N(C)C)no1`, for which the mortality at 1000 µg/mL in assay [3] was 0%.

For the compound `CCC(C)n1cc(OC(=O)NC)cn1` (stereo not drawn), the LC50 in assay [1] was 81 µg/mL (≈ 411 µM); in assay [2], 96 µg/mL (≈ 487 µM).

Regarding `Cc1cc(=O)n(C(=O)N(C)C)o1`, the mortality at 1000 µg/mL in assay [3] came to 0%.

As for `CN(C)C(=O)n1oc(C2CC2)cc1=O`, the mortality at 1000 µg/mL in assay [4] was determined as 10%. The Ki was 50.5 in assay [5], 0.2 in assay [6] and 103 in assay [7]. For the same compound, in assay [2], the LC50 was 278 µg/mL (≈ 1420 µM).

As to `CC(C)c1cc(=O)n(C(=O)N(C)C)o1`, the LC50 in assay [1] came to 182 µg/mL (≈ 918 µM); in assay [2], 316 µg/mL (≈ 1590 µM).

For `CN(C)C(=O)n1oc(C2CCC2)cc1=O`, the 50% lethal concentration (LC50) in assay [1] stood at 74 µg/mL (≈ 352 µM); in assay [2], 79 µg/mL (≈ 376 µM).

Take `CCC(C)c1cc(=O)n(C(=O)N(C)C)o1` (stereo not drawn): the LC50 was 129 µg/mL (≈ 608 µM) in assay [1] and 63 µg/mL (≈ 297 µM) in assay [2].

Take `CN(C)C(=O)n1oc(C2CCCC2)cc1=O`: the LC50 worked out at 118 µg/mL (≈ 526 µM) in assay [1] and 105 µg/mL (≈ 468 µM) in assay [2].

For `CCCC(C)c1cc(=O)n(C(=O)N(C)C)o1` (stereo not drawn), the values for the LC50 in assay [1] and in assay [2] were 75 µg/mL (≈ 331 µM) and 153 µg/mL (≈ 676 µM), respectively.

For the compound `CCC(CC)c1cc(=O)n(C(=O)N(C)C)o1`, the LC50 in assay [1] came out at 40 µg/mL (≈ 177 µM); in assay [2] it was 38 µg/mL (≈ 168 µM).

Consider `CC(C)Cc1cc(=O)n(C(=O)N(C)C)o1`, for which the Ki in assay [5] is reported as 252; in assay [6], 0.55; in assay [7], 30.9. Further, in assay [8], the mortality at 200 µg/mL came out at 25%. For the same compound, the LC50 in assay [2] came out at 201 µg/mL (≈ 947 µM).

With `CCC(C)Cc1cc(=O)n(C(=O)N(C)C)o1` (stereo not drawn), the mortality at 1000 µg/mL in assay [3] was 0%.

Consider `CN(C)C(=O)n1oc(CC(C)(C)C)cc1=O`, for which the mortality at 1000 µg/mL in assay [3] was found to be 80%.

With `CC(C)CCc1cc(=O)n(C(=O)N(C)C)o1`, the Ki is on record as 266 in assay [5], 0.4 in assay [6] and 80.9 in assay [7]. The median lethal concentration (LC50) was 68 µg/mL (≈ 301 µM) in assay [1] and 73 µg/mL (≈ 323 µM) in assay [2].

On to `CN(C)C(=O)n1oc(CCC2CC2)cc1=O`, for which the median lethal concentration (LC50) in assay [1] was 144 µg/mL (≈ 642 µM); in assay [2] it was 133 µg/mL (≈ 593 µM).

Regarding `CN(C)C(=O)n1oc(CCC2CCC2)cc1=O`, the mortality at 1000 µg/mL in assay [3] amounted to 30%.

For `CN(C)C(=O)n1oc(CCC2CCCC2)cc1=O`, the mortality at 1000 µg/mL in assay [3] worked out at 0%.

Regarding `CCCC(C)c1cc(=O)n(C(=O)N2CCC2)o1` (stereo not drawn), the mortality at 1000 µg/mL in assay [3] was 78%.

On to `CCCC(C)c1cc(=O)n(C(=O)N(C)CC)o1` (stereo not drawn), for which the LC50 in assay [1] was determined as 614 µg/mL (≈ 2560 µM); in assay [2] it was 400 µg/mL (≈ 1660 µM).

Take `CCCC(C)c1cc(=O)n(C(=O)N(CC)CC)o1` (stereo not drawn): the mortality at 1000 µg/mL in assay [3] worked out at 15%.

In the case of `CCCC(C)c1cc(=O)n(C(=O)N2CCCC2)o1` (stereo not drawn), in assay [3], the mortality at 1000 µg/mL is 77%.

On to `CCCC(C)c1cc(=O)n(C(=O)N2CCOCC2)o1` (stereo not drawn), for which the mortality at 1000 µg/mL in assay [3] was 45%.

In the case of `CN(C)C(=O)Oc1cc(C2CC2)on1`, the mortality at 1000 µg/mL in assay [3] was found to be 0%.

With `CC(C)c1cc(OC(=O)N(C)C)no1`, the LC50 came out at 116 µg/mL (≈ 585 µM) in assay [1] and 84 µg/mL (≈ 424 µM) in assay [2].

As to `CN(C)C(=O)Oc1cc(C2CCC2)on1`, the LC50 came to 392 µg/mL (≈ 1860 µM) in assay [1] and 349 µg/mL (≈ 1660 µM) in assay [2].

Take `CCC(C)c1cc(OC(=O)N(C)C)no1` (stereo not drawn): the LC50 stood at 58 µg/mL (≈ 273 µM) in assay [1] and 41 µg/mL (≈ 193 µM) in assay [2].

Consider `CN(C)C(=O)Oc1cc(C2CCCC2)on1`, for which the mortality at 1000 µg/mL in assay [3] was 60%.

Turning to `CCCC(C)c1cc(OC(=O)N(C)C)no1` (stereo not drawn), the Ki in assay [5] was 416; in assay [6] it was 30.6; in assay [7], 50.9. Further, the 50% lethal concentration (LC50) in assay [1] was determined as 296 µg/mL (≈ 1310 µM); in assay [2] it was 234 µg/mL (≈ 1030 µM).

As to `CCC(CC)c1cc(OC(=O)N(C)C)no1`, in assay [3], the mortality at 1000 µg/mL is 70%.

For `CCCCC(CC)c1cc(OC(=O)N(C)C)no1` (stereo not drawn), in assay [3], the mortality at 1000 µg/mL amounted to 0%.

`CC(C)Cc1cc(OC(=O)N(C)C)no1`: the LC50 in assay [1] is 151 µg/mL (≈ 711 µM); in assay [2] it was 253 µg/mL (≈ 1190 µM).

`CCC(C)Cc1cc(OC(=O)N(C)C)no1` (stereo not drawn): the mortality at 1000 µg/mL in assay [3] turned out to be 30%.

`CN(C)C(=O)Oc1cc(CC(C)(C)C)on1`: the Ki in assay [5] worked out at 0.12; in assay [6], 0.05; in assay [7] it was 0.44. Also, the mortality at 1000 µg/mL in assay [3] turned out to be 0%.

As to `CC(C)CCc1cc(OC(=O)N(C)C)no1`, the LC50 in assay [1] was 429 µg/mL (≈ 1900 µM); in assay [2] it was 415 µg/mL (≈ 1830 µM).

For `CN(C)C(=O)Oc1cc(CCC2CC2)on1`, the LC50 in assay [1] amounted to 198 µg/mL (≈ 883 µM); in assay [2] it was 191 µg/mL (≈ 852 µM).

Consider `CN(C)C(=O)Oc1cc(CCC2CCC2)on1`, for which the mortality at 1000 µg/mL in assay [3] turned out to be 40%.

On to `CN(C)C(=O)Oc1cc(CCC2CCCC2)on1`, for which the Ki is recorded as 0.6 in assay [5], 0.12 in assay [6] and 13.1 in assay [7]. In assay [2], the LC50 was 674 µg/mL (≈ 2670 µM).

For the compound `CCCC(C)c1cc(OC(=O)N(C)CC)no1` (stereo not drawn), the 50% lethal concentration (LC50) in assay [1] worked out at 574 µg/mL (≈ 2390 µM); in assay [2], 410 µg/mL (≈ 1710 µM).

`CCCC(C)c1cc(OC(=O)N2CCCC2)no1` (stereo not drawn): the mortality at 1000 µg/mL in assay [3] turned out to be 0%.

In the case of `CCCC(C)c1cc(OC(=O)N2CCOCC2)no1` (stereo not drawn), the mortality at 1000 µg/mL in assay [3] is 10%.

Turning to `CNC(=O)O/N=C/C(C)(C)SC` [ALDICARB], the median lethal concentration (LC50) in assay [1] was found to be 32 µg/mL (≈ 168 µM); in assay [2], 70 µg/mL (≈ 368 µM).

In the case of `CNC(=O)Oc1cccc2c1OC(C)(C)O2` [BENDIOCARB], the figures for the LC50 in assay [1] and in assay [2] were over 5000 µg/mL and 16 µg/mL (≈ 71.7 µM), respectively.

As for `CNC(=O)Oc1cccc2c1OC(C)(C)C2` [CARBOFURAN], the LC50 in assay [1] was over 5000 µg/mL; in assay [2], 16 µg/mL (≈ 72.3 µM).

Consider `CNC(=O)Oc1ccccc1OC(C)C` [PROPOXUR], for which the figures for the LC50 in assay [1] and in assay [2] were over 5000 µg/mL and 39 µg/mL (≈ 186 µM), respectively.
